Laboratory results reported in ChEMBL document CHEMBL1833943, “Synthesis and structure-activity relationships of varied ether linker analogues of the antitubercular drug (6S)-2-nitro-6-{[4-(trifluoromethoxy)benzyl]oxy}-6,7-dihydro-5h-imidazo[2,1-b][1,3]oxazine (PA-824)” (J Med Chem, 2011).
In brackets after ≈: the same amount, converted by molar mass.

Legend:
[1] = test system: Mycobacterium tuberculosis; assay: Antituberculosis activity against Mycobacterium tuberculosis H37Rv under aerobic conditions by microplate alamar blue assay; type: functional
[2] = Metabolic stability in human liver microsomes at 1 uM measured as compound remaining after 1 hr by LC/MS/MS analysis; type: ADME, Microsome; conditions: read-out: Stability
[3] = Cmax in lung of CD1 mouse at 40 mg/kg, po; type: ADME, organism-based; parameters: dose 40 mg/kg, route oral
In short: (§1)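 Mice given a single oral dose of 40 mg/kg; drug levels followed over time in plasma and lung tissue to derive half-life, Cmax and AUC for each matrix.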

[4] = Metabolic stability in CD1 mouse liver microsomes at 1 uM measured as compound remaining after 1 hr by LC/MS/MS analysis; type: ADME, Microsome; conditions: read-out: Stability
[5] = test system: Mycobacterium tuberculosis; assay: Antituberculosis activity against Mycobacterium tuberculosis H37Rv infected in BALB/c mouse acute infection model assessed as fold reduction in bacterial CFU in lungs at 100 mg/kg, po administered for 5 days a week for 3 weeks beginning on day 11 postinfection relative to PA-824; type: functional
In short: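 Mice with acute M. tb infection dosed orally at 100 mg/kg daily, 5 days each week, standard 3 week assay. Lung CFUs counted. Value is the fold CFU decrease for the compound divided by the fold CFU decrease for the internal reference standard run in the same experiment.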

[6] = Aqueous solubility of the compound in water at pH 7 by HPLC analysis; type: physicochemical
In short: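 Solubility measured in water at pH 7 and 20 °C, quantified by HPLC.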

[7] = AUC (0 to infinity) in lung of CD1 mouse at 40 mg/kg, po; type: ADME, organism-based; parameters: time infinity, dose 40 mg/kg, route oral; in short: as §1
[8] = Half life in plasma of CD1 mouse at 40 mg/kg, po; type: ADME, organism-based; parameters: dose 40 mg/kg, route oral
[9] = Ratio of AUC (0 to infinity) in lung of CD1 mouse to AUC (0 to infinity) in plasma of CD1 mouse at 40 mg/kg, po; type: ADME, organism-based; parameters: dose 40 mg/kg, route oral; conditions: read-out: Ratio AUC
[10] = AUC (0 to infinity) in plasma of CD1 mouse at 40 mg/kg, po; type: ADME, organism-based; parameters: time infinity, dose 40 mg/kg, route oral; in short: as §1
[11] = test system: Mycobacterium tuberculosis; assay: Antituberculosis activity against Mycobacterium tuberculosis H37Rv infected in BALB/c mouse chronic infection model assessed as fold reduction in bacterial CFU in lungs at 100 mg/kg, po administered for 5 days a week for 3 weeks beginning on day 70 postinfection relative to OPC-67683; type: functional
In short: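 Chronic M. tb infection model with dosing starting ~70 days post infection, once bacteria are in a plateau phase of growth. Oral 100 mg/kg daily, 5 days/week, 3 weeks. Lung CFUs counted. Value is the fold CFU reduction for the compound relative to the fold reduction for the reference agent.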

[12] = Cmax in plasma of CD1 mouse at 40 mg/kg, po; type: ADME, organism-based; parameters: dose 40 mg/kg, route oral; in short: as §1
[13] = test system: Mycobacterium tuberculosis; assay: Antituberculosis activity against Mycobacterium tuberculosis H37Rv under anaerobic conditions by fluorescence based low-oxygen-recovery assay; type: functional
[14] = Stability of the compound in antimycobacterial activity assay condition assessed as parent compound level; type: ADME
[15] = Half life in the lung of CD1 mouse at 40 mg/kg, po; type: ADME, organism-based; parameters: dose 40 mg/kg, route oral; in short: as §1

Structure (SMILES)	MIC [1]	remaining at 1 h, 1 µM [2]	Cmax [3]	remaining at 1 h, 1 µM [4]	fold change (FC) [5]	solubility [6]	AUC(0-inf) [7]	half-life [8]	Kp [9]	AUC(0-inf) [10]	fold change (FC) [11]	Cmax [12]	MIC [13]	Stability [14]	half-life [15]
O=[N+]([O-])c1cn2c(n1)OC[C@@H](OCCCc1ccc(-c3ccc(OC(F)(F)F)cc3)cc1)C2	0.15 µM (≈ 0.0695 µg/mL)	88%	10100 ng/mL	91%	1.5	1.7 µg/mL (≈ 3.67 µM)	29500 ng·h/mL	4.4 h	2.2	13300 ng·h/mL	0.025	990 ng/mL	3.8 µM (≈ 1.76 µg/mL)		
O=[N+]([O-])c1cn2c(n1)OC[C@@H](OCCCc1ccc(-c3ccc(C(F)(F)F)cc3)cc1)C2	0.043 µM (≈ 0.0192 µg/mL)	73%		81%	0.05								> 128 µM		
O=[N+]([O-])c1cn2c(n1)OC[C@@H](OCCOc1ccc(-c3ccc(OC(F)(F)F)cc3)cc1)C2	0.055 µM (≈ 0.0256 µg/mL)	90%		70%	1.4	0.68 µg/mL (≈ 1.46 µM)							1.6 µM (≈ 0.745 µg/mL)		
O=[N+]([O-])c1cn2c(n1)OC[C@@H](OCCOc1ccc(-c3ccc(OC(F)(F)F)cc3)cn1)C2	0.04 µM (≈ 0.0187 µg/mL)					0.79 µg/mL (≈ 1.69 µM)							2.5 µM (≈ 1.17 µg/mL)	< 50%	
O=[N+]([O-])c1cn2c(n1)OC[C@@H](OCCOc1ncc(-c3ccc(OC(F)(F)F)cc3)cn1)C2	0.13 µM (≈ 0.0608 µg/mL)					21 µg/mL (≈ 44.9 µM)							2.1 µM (≈ 0.981 µg/mL)		
O=[N+]([O-])c1cn2c(n1)OC[C@@H](OC/C=C/c1ccc(-c3ccc(OC(F)(F)F)cc3)cc1)C2		100%		95%	2	0.5 µg/mL (≈ 1.08 µM)							> 128 µM		
O=[N+]([O-])c1cn2c(n1)OC[C@@H](OCC#Cc1ccc(-c3ccc(OC(F)(F)F)cc3)cc1)C2		93%	760 ng/mL	85%	89	0.07 µg/mL (≈ 0.152 µM)	13600 ng·h/mL	7.5 h	1.4	10000 ng·h/mL	1.6	570 ng/mL			12.3 h
O=[N+]([O-])c1cn2c(n1)OC[C@@H](OCC#Cc1ccc(-c3ccc(C(F)(F)F)nc3)cc1)C2	0.15 µM (≈ 0.0667 µg/mL)	82%		90%	0.01								1.2 µM (≈ 0.533 µg/mL)		
O=[N+]([O-])c1cn2c(n1)OC[C@@H](OCC#Cc1cccc(-c3ccc(OC(F)(F)F)cc3)c1)C2	0.11 µM (≈ 0.0505 µg/mL)	94%	12900 ng/mL	89%	6.4	0.27 µg/mL (≈ 0.588 µM)	257000 ng·h/mL	14.7 h	7.2	35800 ng·h/mL		1660 ng/mL	1.3 µM (≈ 0.597 µg/mL)		14.1 h
O=[N+]([O-])c1cn2c(n1)OC[C@@H](OCC#Cc1ccc(-c3ccc(OC(F)(F)F)cc3)cn1)C2	0.025 µM (≈ 0.0115 µg/mL)	89%		86%	0.91	0.05 µg/mL (≈ 0.109 µM)							0.35 µM (≈ 0.161 µg/mL)		
O=[N+]([O-])c1cn2c(n1)OC[C@@H](OCCCC#Cc1ccc(-c3ccc(OC(F)(F)F)cc3)cc1)C2	0.055 µM (≈ 0.0268 µg/mL)												> 128 µM	Unstable	
O=[N+]([O-])c1cn2c(n1)OC[C@@H](Oc1ccc(-c3ccc(OC(F)(F)F)cc3)cn1)C2	0.39 µM (≈ 0.165 µg/mL)	96%		93%	0.17	0.24 µg/mL (≈ 0.568 µM)							12 µM (≈ 5.07 µg/mL)		
O=[N+]([O-])c1cn2c(n1)OC[C@@H](Oc1ncc(-c3ccc(OC(F)(F)F)cc3)cn1)C2	0.22 µM (≈ 0.0931 µg/mL)	88%		95%		1.7 µg/mL (≈ 4.02 µM)							5.2 µM (≈ 2.2 µg/mL)		
O=[N+]([O-])c1cn2c(n1)OC[C@@H](OCCCC#Cc1ccc(C(F)(F)F)nc1)C2	0.12 µM (≈ 0.0476 µg/mL)					16 µg/mL (≈ 40.4 µM)							9.2 µM (≈ 3.65 µg/mL)		
O=[N+]([O-])c1cn2c(n1)OC[C@@H](Oc1ccc(-c3ccc(OC(F)(F)F)cc3)cc1)C2	0.09 µM (≈ 0.0379 µg/mL)		15800 ng/mL		8.1	0.33 µg/mL (≈ 0.783 µM)	347000 ng·h/mL	37.9 h	3.4	102000 ng·h/mL		1860 ng/mL	1.1 µM (≈ 0.463 µg/mL)		15.3 h
O=[N+]([O-])c1cn2c(n1)OC[C@@H](Oc1cc(-c3ccc(OC(F)(F)F)cc3)ccn1)C2	5.1 µM (≈ 2.15 µg/mL)					0.13 µg/mL (≈ 0.308 µM)							87 µM (≈ 36.7 µg/mL)	< 50%	
O=[N+]([O-])c1cn2c(n1)OC[C@@H](Oc1cc(-c3ccc(OC(F)(F)F)cc3)ncn1)C2	2.1 µM (≈ 0.889 µg/mL)					0.88 µg/mL (≈ 2.08 µM)								< 50%	
O=[N+]([O-])c1cn2c(n1)OC[C@@H](OCc1ccc(-c3ccc(OC(F)(F)F)cc3)cc1)C2											0.86				12.8 h
CC(O[C@@H]1COc2nc([N+](=O)[O-])cn2C1)c1ccc(OC(F)(F)F)cc1 (mixture of isomers)	0.6 µM	73%		75%									7.7 µM		
